The record followed here is ChEMBL document CHEMBL1127325, “Potent gastrin-releasing peptide (GRP) antagonists derived from GRP (19-27) with a C-terminal DPro psi [CH2NH]Phe-NH2 and N-terminal aromatic residues” (J Med Chem, 1994).

For assay [1], the target named is Gastrin-releasing peptide receptor (Mus musculus) (UniProt P21729). In words: Inhibition of 6 nM bombesin induced [3H]thymidine incorporation measured in swiss 3T3 cells using a mitogenicity assay. The assay is classed as functional, cell-based. The gist of the method: (§1)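 Density-arrested quiescent Swiss 3T3 monolayers treated in triplicate with test peptide (generally log dilutions) plus 6 nM bombesin for 18 h, then pulsed 2 h with 0.5 µCi [3H]thymidine per well. Cells washed with cold PBS, fixed in methanol/acetic acid, solubilized, scintillation counted. IC50 ± SEM over replicate trials; na means no activity at 10^-4 M.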
Gastrin-releasing peptide receptor (Mus musculus), sequence (P21729 whole entry): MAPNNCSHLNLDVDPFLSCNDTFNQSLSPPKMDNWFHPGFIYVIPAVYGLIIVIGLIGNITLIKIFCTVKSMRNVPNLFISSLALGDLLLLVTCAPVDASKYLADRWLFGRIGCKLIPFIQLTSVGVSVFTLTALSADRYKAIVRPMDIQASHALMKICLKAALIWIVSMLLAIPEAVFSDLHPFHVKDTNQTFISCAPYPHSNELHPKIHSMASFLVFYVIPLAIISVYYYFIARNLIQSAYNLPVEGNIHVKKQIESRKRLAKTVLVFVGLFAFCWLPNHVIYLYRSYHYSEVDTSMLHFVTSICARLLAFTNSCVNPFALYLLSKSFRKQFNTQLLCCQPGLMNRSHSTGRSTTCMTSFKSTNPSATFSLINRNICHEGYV

In assay [2] the target is T1, Gastrin-releasing peptide receptor (Mus musculus, UniProt P21729). In words: Ability of peptide to inhibit binding of 10 pM [125I]gastrin releasing peptide to S-3T3 cell membrane. The assay is classed as cell-based. The gist of the method:
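Swiss 3T3 membranes (10 µg protein) incubated in triplicate with 10 pM [125I]GRP(1-27) in HEPES-KOH pH 6.8 (20 mM) with EGTA, MgCl2, BSA and protease inhibitors, 60 min at 37 °C with shaking. Terminated by filtration through PEI-pretreated GF/B filters, gamma counted. Nonspecific binding taken with 10 nM unlabeled GRP(1-27). IC50 for half-maximal inhibition of specific binding by Hill plot analysis.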

Assay [3] deals with T1, Gastrin-releasing peptide receptor. In words: The ability of the peptide to inhibit the binding of 50 pM [125I]gastrin releasing peptide to intact S-3T3 cells. The assay is classed as cell-based. Summed up: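 Serially diluted peptides overlaid in triplicate on quiescent Swiss 3T3 monolayers (about 10^5 cells) with 50 pM [125I]GRP in maintenance medium, 30 min at 37 °C. Monolayers washed three times with chilled medium, solubilized, radioactivity counted. IC50 values reported.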

The nature of assay [4]: The ability of the peptide to inhibit the binding of 10 pM [125I]gastrin releasing peptide to S-3T3 cell membrane was measured. To be noted: Mus musculus.
Assay [5] relates to NIH3T3. In words: The ability of the peptide to inhibit the binding of 50 pM [125I]gastrin releasing peptide to intact S-3T3 cells was measured. The assay is classed as cell-based. As to conditions: Mus musculus. The gist of the method: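 Quiescent, density-arrested Swiss 3T3 monolayers (about 10^5 cells) in maintenance medium. Serially diluted peptides were added in triplicate with [125I]GRP and incubated 37 °C, 30 min. Monolayers were washed three times with chilled medium, solubilized with detergent and counted. IC50 reported ± SEM.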

The subject of assay [6] is NIH3T3. In words: Ability of the peptide to inhibit 6 nM bombesin induced [3H]thymidine incorporation was measured in swiss 3T3 cells using mitogenicity assay; na=Not active. The assay is classed as functional, cell-based. As to conditions: Mus musculus. The gist of the method: as §1

Each structure is given as a SMILES string. pIC50: −log10 of the molar value. Active and inactive are the calls of the source. The calls are words filed in the database; no cut-off is given here. Where a SMILES comes first, the peptide text is derived from it. [ ]: non-standard residue; d: D form. The star is where a group is joined. ProΨ(CH2NH)PheNH2 = NC(=O)[C@H](Cc1ccccc1)NC[C@@H]1CCCN1*; dProψ(CH2NH)PheNH2 = NC(=O)[C@H](Cc1ccccc1)NC[C@H]1CCCN1*; Propanoyl(3-(4-MeO-Ph)) = COc1ccc(CCC(=O)*)cc1; Desaminotyrosyl = O=C(CCc1ccc(O)cc1)*; Hydrocinnamoyl = O=C(CCc1ccccc1)*; X8 = COc1cc(CCC(=O)*)cc(OC)c1OC; X5 = C[C@@H](C(=O)*)c1ccccc1; X6 = C[C@H](C(=O)*)c1ccccc1; X7 = CC(C)(CC(=O)*)c1ccccc1; X1 = CC(C)(C(=O)*)c1ccccc1; Sar = CNCC(=O)O

T1 sequence (P21729 whole entry): as above

Regarding `CC(C)[C@H](NC(=O)[C@H](C)NC(=O)[C@H](Cc1c[nH]c2ccccc12)NC(=O)[C@H](Cc1c[nH]cn1)NC(=O)C1C[C@@H]1c1ccccc1)C(=O)N[C@H](C)C(=O)N[C@@H](Cc1c[nH]cn1)C(=O)N1CCC[C@@H]1CN[C@@H](Cc1ccccc1)C(N)=O` (stereo not given in full), the Activity in assay [1] amounted to 0.2 nM. Besides, the pIC50 in assay [2] is 10.31; in assay [3] it was 10.52.

With `CC(C)[C@H](NC(=O)[C@H](C)NC(=O)[C@H](Cc1c[nH]c2ccccc12)NC(=O)[C@H](Cc1cnc[nH]1)NC(=O)c1cccc2ccccc12)C(=O)N[C@H](C)C(=O)N[C@@H](Cc1cnc[nH]1)C(=O)N1CCC[C@@H]1CN[C@@H](Cc1ccccc1)C(N)=O`, the figures for the pIC50 in assay [2] and in assay [3] were 10.30 and 12.00, respectively.

As to `CC(C)[C@H](NC(=O)[C@H](C)NC(=O)[C@H](Cc1c[nH]c2ccccc12)NC(=O)[C@H](Cc1c[nH]cn1)NC(=O)Cc1ccccc1N)C(=O)N[C@H](C)C(=O)N[C@@H](Cc1c[nH]cn1)C(=O)N1CCC[C@@H]1CN[C@@H](Cc1ccccc1)C(N)=O`, in assay [1], the Activity was found to be 13 nM. Moreover, the results for the pIC50 in assay [2] and in assay [3] were 8.70 and 10.00, respectively.

`CC(C)[C@H](NC(=O)[C@H](C)NC(=O)[C@H](Cc1c[nH]c2ccccc12)NC(=O)[C@H](Cc1cnc[nH]1)NC(=O)CCc1ccc(O)cc1)C(=O)N[C@H](C)C(=O)N[C@@H](Cc1cnc[nH]1)C(=O)N1CCC[C@@H]1CN[C@@H](Cc1ccccc1)C(N)=O` (Desaminotyrosyl-HWAV[dA]H-{dProψ(CH2NH)PheNH2}): the negative-log IC50 (pIC50) is 9.64 in assay [2] and 10.30 in assay [3].

Take `CC(C)[C@H](NC(=O)[C@H](C)NC(=O)[C@H](Cc1c[nH]c2ccccc12)NC(=O)[C@H](Cc1cnc[nH]1)NC(=O)CCc1ccccc1)C(=O)N(C)CC(=O)N[C@@H](Cc1cnc[nH]1)C(=O)N1CCC[C@H]1CN[C@@H](Cc1ccccc1)C(N)=O` (Hydrocinnamoyl-HWAV[Sar]H-{ProΨ(CH2NH)PheNH2}): the pIC50 in assay [2] is 7.68; in assay [3] it was 10.00.

The molecule `CC(C)[C@H](NC(=O)[C@H](C)NC(=O)[C@H](Cc1c[nH]c2ccccc12)NC(=O)[C@H](Cc1c[nH]cn1)NC(=O)C(C)(C)c1ccccc1)C(=O)N[C@H](C)C(=O)N[C@@H](Cc1c[nH]cn1)C(=O)N1CCC[C@@H]1CN[C@@H](Cc1ccccc1)C(N)=O` (X1-HWAV[dA]H-{dProψ(CH2NH)PheNH2}) registered an Activity in assay [1] of 0.34 nM. Further, the pIC50 in assay [2] is 9.74; in assay [3] it was 11.52.

The molecule `CC(C)[C@H](NC(=O)[C@H](C)NC(=O)[C@H](Cc1c[nH]c2ccccc12)NC(=O)[C@H](Cc1c[nH]cn1)NC(=O)[C@H](C)c1ccccc1)C(=O)N[C@H](C)C(=O)N[C@@H](Cc1c[nH]cn1)C(=O)N1CCC[C@@H]1CN[C@@H](Cc1ccccc1)C(N)=O` (X5-HWAV[dA]H-{dProψ(CH2NH)PheNH2}) returned an Activity in assay [1] of 0.9 nM. Moreover, the pIC50 is 9.02 in assay [2] and 7.52 in assay [3].

Regarding `CC(C)[C@H](NC(=O)[C@H](C)NC(=O)[C@H](Cc1c[nH]c2ccccc12)NC(=O)[C@H](Cc1c[nH]cn1)NC(=O)[C@@H](C)c1ccccc1)C(=O)N[C@H](C)C(=O)N[C@@H](Cc1c[nH]cn1)C(=O)N1CCC[C@@H]1CN[C@@H](Cc1ccccc1)C(N)=O` (X6-HWAV[dA]H-{dProψ(CH2NH)PheNH2}), the Activity in assay [1] was 7e-08. In addition, the figures for the pIC50 in assay [2] and in assay [3] were 8.89 and 9.00, respectively.

In assay [1], `CC(C)[C@H](NC(=O)[C@H](C)NC(=O)[C@H](Cc1c[nH]c2ccccc12)NC(=O)[C@H](Cc1c[nH]cn1)NC(=O)CC(C)(C)c1ccccc1)C(=O)N[C@H](C)C(=O)N[C@@H](Cc1c[nH]cn1)C(=O)N1CCC[C@@H]1CN[C@@H](Cc1ccccc1)C(N)=O` (X7-HWAV[dA]H-{dProψ(CH2NH)PheNH2}) gave an Activity of 18 nM. For the same molecule, the pIC50 in assay [2] is 8.92; in assay [3], 8.00.

Consider `COc1cc(CCC(=O)N[C@@H](Cc2c[nH]cn2)C(=O)N[C@@H](Cc2c[nH]c3ccccc23)C(=O)N[C@@H](C)C(=O)N[C@H](C(=O)N[C@H](C)C(=O)N[C@@H](Cc2c[nH]cn2)C(=O)N2CCC[C@@H]2CN[C@@H](Cc2ccccc2)C(N)=O)C(C)C)cc(OC)c1OC` (X8-HWAV[dA]H-{dProψ(CH2NH)PheNH2}), for which the Activity in assay [1] turned out to be 0.3 nM. In addition, the pIC50 in assay [4] was 9.34; in the assay with NIH3T3 [5], 12.00.

`CC(NC(=O)[C@H](Cc1c[nH]c2ccccc12)NC(=O)[C@H](Cc1c[nH]cn1)NC(=O)CCc1ccccc1)C(=O)N[C@H](C(=O)NC(C)C(=O)N[C@@H](Cc1c[nH]cn1)C(=O)N1CCC[C@H]1C(O)CC(=O)N[C@@H](Cc1ccccc1)C(N)=O)C(C)C` (stereo in doubt) registered an Activity in assay [1] of 26 nM. For the same molecule, the results for the pIC50 in assay [2] and in assay [3] were 7.51 and 7.30, respectively.

With `CC(NC(=O)[C@H](Cc1c[nH]c2ccccc12)NC(=O)[C@H](Cc1c[nH]cn1)NC(=O)CCc1ccccc1)C(=O)N[C@H](C(=O)NC(C)C(=O)N[C@@H](Cc1c[nH]cn1)C(=O)N1CCC[C@H]1CN[C@@H](Cc1ccccc1)C(N)=O)C(C)C` (stereo in doubt), the Activity in assay [1] is 1 nM. Besides, the pIC50 in assay [2] is 9.66; in assay [3] it was 12.00.

Turning to `CC(NC(=O)[C@H](Cc1c[nH]c2ccccc12)NC(=O)[C@H](Cc1cccs1)NC(=O)CCc1ccccc1)C(=O)N[C@H](C(=O)NC(C)C(=O)N[C@@H](Cc1c[nH]cn1)C(=O)N1CCC[C@H]1CN[C@@H](Cc1ccccc1)C(N)=O)C(C)C` (stereo in doubt), the Activity in assay [1] was found to be 50 nM. In addition, the pIC50 was 7.25 in assay [2] and 8.00 in assay [3].

As to `CC(NC(=O)[C@H](Cc1c[nH]c2ccccc12)NC(=O)[C@H](Cc1c[nH]cn1)NC(=O)CCc1ccccc1)C(=O)N[C@H](C(=O)NC(C)C(=O)N[C@@H](Cc1c[nH]cn1)C(=O)N1CCC[C@@H]1C(O)CC(=O)N[C@@H](Cc1ccccc1)C(N)=O)C(C)C` (stereo in doubt), in the assay on NIH3T3 [6], the result was inactive. The pIC50 in assay [2] is 6.85; in assay [3] it was 7.22.

`CC(C)CC(NC(=O)[C@H](Cc1c[nH]cn1)NC(=O)C(C)NC(=O)[C@@H](NC(=O)C(C)NC(=O)[C@H](Cc1c[nH]c2ccccc12)NC(=O)[C@H](Cc1c[nH]cn1)NC(=O)CCc1ccccc1)C(C)C)C(O)CC(=O)N[C@@H](Cc1ccccc1)C(N)=O` (stereo in doubt): the Activity in assay [1] came out at 6 nM. Further, the figures for the pIC50 in assay [2] and in assay [3] were 7.14 and 10.00, respectively.

For the molecule `COc1ccc(CCC(=O)N[C@@H](Cc2c[nH]cn2)C(=O)N[C@@H](Cc2c[nH]c3ccccc23)C(=O)N[C@@H](C)C(=O)N[C@H](C(=O)N[C@H](C)C(=O)N[C@@H](Cc2c[nH]cn2)C(=O)N2CCC[C@@H]2CN[C@@H](Cc2ccccc2)C(N)=O)C(C)C)cc1` ({Propanoyl(3-(4-MeO-Ph))}-HWAV[dA]H-{dProψ(CH2NH)PheNH2}), the Activity in assay [1] came to 0.3 nM. The pIC50 in assay [4] is 9.33; in the assay on NIH3T3 [5] it was 8.00.
